# Screens as filed in PubChem.
# In the library only some 2.3% were active in any assay of this set; here they are far more common.
# Mcl1-Bid inh: disrupts binding of human Mcl-1 to Bid peptide; Q07820; TR-FRET Mcl-1/Bid-Dy647 peptide binding, 1536-well; inhibition, % at 21.7 µM; 220,000 compounds, 0.97% hits; AID 1021;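 active = compounds that cut the binding signal by more than half at the single screening dose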;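 also: His-tagged Mcl-1 with europium anti-His antibody binding Bid BH3 peptide; 0% = Mcl-1 plus peptide wells and 100% = peptide-only wells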
# Target sequence (Q07820 whole entry, looked up): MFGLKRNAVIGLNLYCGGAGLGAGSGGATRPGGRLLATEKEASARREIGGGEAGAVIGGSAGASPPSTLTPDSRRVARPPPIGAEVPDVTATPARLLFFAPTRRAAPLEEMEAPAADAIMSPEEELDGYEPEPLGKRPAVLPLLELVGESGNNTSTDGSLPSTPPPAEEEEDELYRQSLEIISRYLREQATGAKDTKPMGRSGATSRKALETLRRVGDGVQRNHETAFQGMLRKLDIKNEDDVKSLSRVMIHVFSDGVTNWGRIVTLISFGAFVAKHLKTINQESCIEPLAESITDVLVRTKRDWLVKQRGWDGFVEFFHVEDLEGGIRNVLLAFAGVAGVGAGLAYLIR
# T cell modulator: T cell immune modulation candidate; 330,000 compounds, 0.068% hits; AID 2052; response (vesicle binding), % at 7 µM; 2C CD8+ T cell-vesicle binding, flow cytometry; hits give low values;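 active = response, share of CD8 T cells binding vesicles, and their 90th percentile fluorescence all below set limits, cut at about 80% in these data, passing the limit was not always enough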;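 also: values below 100% mean blocked vesicle binding to the CD8+ T cells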
#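 Read-out – percent CD8+ FL2 mean versus row control · System – murine 2C transgenic CD8+ T lymphocytes · Times – 1.5 h cell–vesicle binding at 37 °C, then 20 min icy labelling · Control set – naked vesicles low, QL9 vesicles with vehicle high · Detection – cytometric PE anti-B7-1 and Alexa647 anti-CD8 signals after 1% paraformaldehyde fixation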
# Pemphigus Ab inh: human desmoglein-3 autoantibody binding inhibition; 310,000 compounds, 0.48% hits; binding (percent of control), % at 10 µM; DSG3-coupled beads, scFv-anti-DSG3-GFP binding, flow cytometry; hits give low values; P32926; AID 588358;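 active = binding more than 3 SD below its plate's average and above zero; inconclusive = below that plate limit but binding exactly zero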;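 also: hits lower antibody fragment binding to DSG3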
# Mcl-1 Bim block: inhibitors of Bim-Mcl-1 interaction, human; Q07820; Bead-based flow cytometry, Bim peptide-Mcl-1 binding; inhibition, % at 10 µM; 190,000 compounds, 0.1% hits; AID 1009; in the data active = inhibition above about 40%;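 also: 0% = no compound tracer wells and 100% = peptide blocker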
# Mcl1 Noxa PPI: Mcl-1/Noxa interaction inhibition. Q07820. TR-FRET Mcl-1/Noxa peptide binding, 2 h. inhibition, % at 21.7 µM. 220,000 compounds, 1.5% hits. AID 1022;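 active = compounds that cut the protein-peptide binding signal by more than 50% relative to plate controls in a single-dose test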;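 also: His-tagged Mcl-1 with rhodamine Noxa BH3 peptide and terbium anti-His antibody; 0% = Mcl-1 plus Noxa peptide wells and 100% = peptide-only wells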
# MCL1-BIM inh: MCL1-BIM-BH3 interaction inhibition (human); Q07820; GST-MCL1 / FITC-Bim-BH3 fluorescence polarization; inhibition, % at 10.9 µM; 320,000 compounds, 0.68% hits; AID 2057;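 active = inhibition above the mean inhibition of all tested compounds plus 3 SD, set per campaign, cut at about 40% in these data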;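 also: 0% = DMSO wells and 100% = unlabeled Bim-BH3 peptide control; higher means more loss of mP so more displacement of Bim peptide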
# An asterisk follows results filed as active; i = inactive; ? = inconclusive; · = no result given.
SMILES,Mcl1-Bid inh,T cell modulator,Pemphigus Ab inh,Mcl-1 Bim block,Mcl1 Noxa PPI,MCL1-BIM inh
O=C(COC(=O)Cc1ccc(-c2ccccc2)cc1)NCc1ccc(F)cc1,1.2,334.6,19.4*,-1.0,15.3,-6.2
COc1ccc(C2=Nc3cccc4cccc(c34)N2)cc1,-72.0,245.0,97.2,4.0,35.0,10.8
CCCC(=Nc1ccc(N)cc1)C1=C(O)C(C(=O)OC)C(C)(C)CC1=O (stereo not given),-9.2,190.4,105.5,1.0,17.6,49.3*
C=C(C)Cn1c(Sc2nnc(C)s2)nc2c1c(=O)[nH]c(=O)n2C,89.1*,357.5,95.2,0.0,-16.6,1.4
O=C(/C=C\c1ccc2c(c1)OCO2)CC1(O)C(=O)Nc2ccccc21 (stereo not given),-8.2,186.9,113.8,·,6.4,-4.4
C=CCn1c2ccccc2c2nnc(SCC(N)=O)nc21,·,177.9,114.1,·,·,13.8
Cc1ccc(C(=O)N2CCn3c(C)ccc3C2C)cc1 (stereo not given),-24.6,198.1,132.6,-2.0,-6.5,42.4*
CC(C)(C)CC(=O)O/N=C(\N)c1ccncc1,82.0*,305.7,97.7,-5.0,4.7,-1.2
Cc1c(C(=O)OCc2ccccc2)[nH]c2c1C(=O)CC(c1ccco1)C2 (stereo not given),71.5*,184.6,112.1,-1.0,60.9*,10.1
C[C@H](CO)N1C[C@H](C)[C@@H](CN(C)CC2CC2)Oc2c(NC(=O)Cc3ccccc3)cccc2C1=O,·,474.8,94.8,·,·,·
COc1ccc(/C=N/Nc2nn3cnnc3c3ccccc23)cc1,8.6,518.9,·,·,57.1*,6.1
COc1ccc(CSCC(=O)N/N=C/c2ccccc2O)cc1,-13.7,353.2,53.2*,-2.0,17.9,3.7
COC(=O)c1ccc(CNC(=O)Cn2cnnn2)cc1,·,178.0,80.6*,·,·,·
O=C1/C(=C/c2ccccn2)SC(=S)N1Nc1ncc(C(F)(F)F)cc1Cl,·,·,87.2,·,·,·
Nc1cc2nn(-c3ccccc3)nc2cc1Cl,-82.8,·,99.8,0.0,65.9*,·
Cc1ccc(NC(=O)COc2ccc(/C=N/NC(=O)CSCc3ccccc3)cc2)cc1,-5.3,335.2,80.7*,1.0,22.9,-2.0
CCOc1cc(C=O)ccc1OCC(N)=O,-19.8,275.4,97.8,-1.0,17.0,3.7
COc1ccc2nc(SC(C)C(=O)NC3CCCC3)[nH]c2c1 (stereo not given),·,·,95.0,·,·,·
C=CCN1C=CC(=O)[C@@H](OC(=O)Nc2ccc(Br)cc2)[C@H]1c1ccccc1Br,·,·,103.8,·,·,·
Cc1c2cnn(CC(=O)Nc3c(F)c(F)cc(F)c3F)c(=O)c2c(C)n1Cc1ccccc1F,-57.2,252.6,93.1,-6.0,48.8,41.4*
Oc1ccccc1/C=N/c1c(-c2ccco2)nc2ccccn12,-17.1,275.9,98.7,-6.0,34.6,23.2
O=S(=O)(Cc1ccccc1)N(O)c1ccccc1,·,923.2,·,·,·,14.0
N=C1/C(=C\c2ccc(-c3cccc(Cl)c3)o2)C(=O)N=C2SC=C(c3ccccc3)N12,-24.5,347.5,109.9,-2.0,51.4*,-56.2
COc1ccc(OC)c(-c2oc3ccccc3c(=O)c2O)c1,-14.3,243.1,103.8,-3.0,5.8,-1.7
Cc1ccc(C)c(NC2=C(Cl)C(=O)OC2OC(=O)c2ccco2)c1 (stereo not given),3.2,615.0,96.6,-2.0,56.8*,-1.2
SMILES,Mcl1-Bid inh,T cell modulator,Pemphigus Ab inh,Mcl-1 Bim block,Mcl1 Noxa PPI,MCL1-BIM inh
CCC(C)NC(=O)c1csc2c1CCCCC2 (stereo not given),-18.7,202.9,101.9,-1.0,15.8,2.8
O=C(NCCc1csc(-c2cccnc2)n1)c1cccs1,86.1*,655.6,108.1,-2.0,14.9,4.9
Cc1ccc(OCCN2CCN(CC(O)Cn3c4ccccc4c4ccccc43)CC2)cc1 (stereo not given),65.7*,273.0,·,-1.0,-7.0,2.8
CNc1ccc(Br)cc(C(=O)/C=C/c2cccc(OC)c2)c1=O,0.7,378.6,88.6,8.0,80.7*,11.0
Cc1ccc(O)c(N=NC2=C(O)CC(C)(C)CC2=O)c1,-73.5,198.6,93.8,-9.0,-8.8,25.4
COc1cccc(NC(=O)CN(C2=NC3CS(=O)(=O)CC3S2)c2cccc(C)c2)c1 (stereo not given),·,307.4,84.5,·,·,7.3
Cc1ccc(C)c(S(=O)(=O)NC(C)C(=O)NCc2ccccn2)c1 (stereo not given),·,473.4,·,·,·,-5.6
COc1ccc(-n2nc3cc(N)c(Br)cc3n2)cc1,·,313.2,115.0,·,·,2.5
CC(NC(=O)CSc1nc2sc3c(c2c(=O)n1-c1ccccc1)CCCC3)c1ccccc1 (stereo not given),4.2,218.0,79.4*,0.0,7.0,-1.9
CCOC(=O)C(Sc1nn(C)c(=S)s1)C(C)=O (stereo not given),10.6,191.1,·,-3.0,·,-22.6
O=C(NCCc1nc2ccc(Cl)cc2[nH]1)C1CCC(=O)N(Cc2cccc(F)c2)C1 (stereo not given),·,67.4*,·,·,·,-2.5
CN(C)CC(O)CN(c1ccccc1)c1ccccc1 (stereo not given),98.0*,393.3,98.2,·,8.4,7.8
CCc1ccc(C(=O)/C=C/NCc2ccc(F)cc2)cc1,53.3*,227.3,102.4,-10.0,13.3,-2.1
COC(=O)c1ccc(COc2ccc(/C=N/Nc3nc(C)cc(=O)[nH]3)cc2)cc1,15.1,291.1,94.9,·,54.8*,0.1
CN(C)c1ccc(/C=N/N=C2/SC(CC(=O)O)C(=O)N2c2ccc(O)cc2)cc1 (stereo not given),-8.2,220.3,106.8,-1.0,33.6,-5.7
COc1ccc(OC)c(NC(=O)COC(=O)CCNc2ccccc2OC)c1,·,282.8,146.2,·,·,·
O=C(NCC1CCCN(Cc2ccccc2F)C1)c1cccc(C(F)(F)F)c1 (stereo not given),-8.8,190.0,92.8,-3.0,7.0,4.7
CCc1ccc(NC(=S)NC2CC3CCC(C2)N3Cc2ccco2)cc1 (stereo not given),96.4*,577.3,100.3,-5.0,4.5,-0.6
Oc1ccc(-c2nnc(Nc3cccc(O)c3)c3ccccc23)cc1,-2.5,152.4,89.2,·,60.5*,-1.9
N=C1/C(=C\c2ccc(-c3ccc(C(=O)O)cc3)o2)C(=O)N=C2SC=C(c3ccccc3)N12,95.8*,·,93.5,·,116.9*,·
COc1ccccc1C(=O)Nc1ccnn1C1CCN(C2CCSCC2)CC1,·,335.4,119.0,·,·,41.6*
CCOC(=O)c1c(C)oc2c1c(CN1CCN(CCO)CC1)c(O)c1ccccc12,56.1*,·,99.1,0.0,95.0*,·
Cc1ccc(N2CC(C(=O)Nc3ccccc3OC(F)F)CC2=O)cc1 (stereo not given),·,129.9,102.0,·,·,4.7
Cc1c(Cl)cnc(NC(=O)COC(=O)[C@H](C)NC(=O)c2ccccc2)c1Cl,·,i,·,·,·,46.1*
C#CCOCCOCCOCCNc1nc(N2CCN(C(=O)[C@H](CCCCN)n3cc([C@@H](N)CC(C)C)nn3)CC2)nc(N2CCN(C(=O)[C@H](Cc3cc4ccccc4[nH]3)n3cc([C@@H](N)Cc4ccc(O)cc4)nn3)CC2)n1,59.9*,·,108.4,1.0,36.5,-2.0
O=C(CSc1ccc(Cl)cc1)Nc1cccc(-c2nc3ccccc3[nH]2)c1,27.6,206.7,66.1*,-4.0,4.9,-7.4
